Test results: ChEMBL document CHEMBL3244217, “Metabolism of cis-delta4-15(S)-15-methylprostaglandin F1alpha methyl ester in the rat” (J Med Chem, 1978)
Values belong to the compound of their own block, whether it stands above or below them.

Experiments:
Parameters in all cases: dose 0.28 mg/kg, route oral
[1] = tested on: Rattus norvegicus; test: Drug level in Sprague-Dawley rat treated with [3H]-cis-delta4-15(S)-15-methylprostaglandin F1alpha methyl ester at 0.28 mg/kg, po assessed compound formation; type: ADME, organism-based; details: in vivo
[2] = tested on: Rattus norvegicus; test: Toxicity in Sprague-Dawley rat assessed as diarrhea at 0.28 mg/kg, po up to 1 to 3 days; type: organism-based; details: in vivo
How it was run: (§1)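 Fifteen rats were kept in metabolism cages for 17 days. Each morning they received an oral dose of 0.25 mg of tritium-labelled drug (1 × 10^7 dpm). The animals were watched for side effects, including depression, diarrhoea, faecal staining of the abdomen and mortality, over the chronic dosing period.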

[3] = Drug excretion in Sprague-Dawley rat feces at 0.28 mg/kg, po administered as single dose within 74 hrs relative to control; type: ADME, organism-based; details: faeces, read-out: Drug excretion
How it was run: (§2)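 Four female Sprague-Dawley rats (Upjohn strain), about 200 g, were fasted overnight and each given one 0.28-mg oral dose of tritium-labeled drug (1.24 × 10^7 dpm) in distilled water by gastric tube. They were then kept in metabolism cages with free food and water, and urine and feces were collected at intervals. Radioactivity was read by liquid scintillation with external-standard quench correction. Urine aliquots (0.2 mL) were counted directly; feces were homogenized in water and aliquots dried and combusted before counting.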

[4] = tested on: Rattus norvegicus; test: Toxicity in Sprague-Dawley rat assessed as mortality at 0.28 mg/kg, po; type: organism-based; details: in vivo; how it was run: as §1
[5] = tested on: Rattus norvegicus; test: Toxicity in Sprague-Dawley rat assessed as depression at 0.28 mg/kg, po after 3 days; type: organism-based; details: in vivo, 72 h
[6] = tested on: Rattus norvegicus; test: Toxicity in Sprague-Dawley rat assessed as fecal stained abdominal area at 0.28 mg/kg, po up to 1 to 3 days; type: organism-based, Abdomen; details: in vivo; how it was run: as §1
[7] = tested on: Rattus norvegicus; test: Drug metabolism in Sprague-Dawley rat assessed as metabolite 3 (15-methyl-2,3-dinorprostaglandin F1alpha) formation at 0.28 mg/kg, po administered as single dose; type: ADME, organism-based; details: in vivo
How it was run: (§3)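 Urine was extracted on an Amberlite XAD-2 column and partially purified by silicic acid chromatography. Components were then separated by reversed-phase partition chromatography on Sephadex LH-20 (isooctyl alcohol–chloroform–methanol–water, 15:15:114:86), collecting 9-mL fractions. Identification used GC with radioactivity monitoring (3.8% UCW-98, 200 °C) and GC-MS of methyl ester, O-methoxime and trimethylsilyl derivatives; silylation was at 50 °C for 1 h.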

[8] = tested on: Rattus norvegicus; test: Drug metabolism in Sprague-Dawley rat assessed as metabolite 2 (cis-delta4-15-methylprostaglandin F1alpha) formation at 0.28 mg/kg, po administered as single dose; type: ADME, organism-based; details: in vivo; how it was run: as §3
[9] = tested on: Rattus norvegicus; test: Toxicity in Sprague-Dawley rat assessed as depression at 0.28 mg/kg, po up to 1 to 3 days; type: organism-based; details: in vivo; how it was run: as §1
[10] = tested on: Rattus norvegicus; test: Drug metabolism in Sprague-Dawley rat assessed as metabolite 4 (15-methyl-2,3,4,5-tetranorprostaglandin F1alpha) formation at 0.28 mg/kg, po administered as single dose; type: ADME, organism-based; details: in vivo; how it was run: as §3
[11] = Drug excretion in Sprague-Dawley rat urine at 0.28 mg/kg, po administered as single dose within 74 hrs relative to control; type: ADME, organism-based; details: read-out: Drug excretion; how it was run: as §2
[12] = tested on: Rattus norvegicus; test: Drug metabolism in Sprague-Dawley rat assessed as metabolite 5 ((4aR,5R,6R,7aS)-6-hydroxy-5-((S)-3-hydroxy-3-methyloct-1-enyl)hexahydrocyclopenta[b]pyran-2(3H)-one) formation at 0.28 mg/kg, po administered as single dose; type: ADME, organism-based; details: in vivo; how it was run: as §3
[13] = tested on: Rattus norvegicus; test: Toxicity in Sprague-Dawley rat assessed as diarrhea at 0.28 mg/kg, po after 3 days; type: organism-based; details: in vivo, 72 h
[14] = tested on: Rattus norvegicus; test: Toxicity in Sprague-Dawley rat assessed as fecal stained abdominal area at 0.28 mg/kg, po after 3 days; type: organism-based, Abdomen; details: in vivo, 72 h

Compound: CCCCC[C@](C)(O)/C=C/[C@@H]1[C@H]2CCC(=O)O[C@H]2C[C@H]1O
Drug metabolism [1]: metabolite_detected

Compound: [3H]O[C@H]1C[C@@H](O)[C@H](/C=C/[C@@](C)(O)CCCCC)[C@H]1CC/C=C\CCC(=O)OC
Activity [2]: Toxic
dose excreted at 74 h [3]: 38%
Activity [4]: Non-toxic
Activity [5]: Non-toxic
Activity [6]: Toxic
Drug metabolism [7]: metabolite_detected
Drug metabolism [8]: metabolite_detected
Activity [9]: Toxic
Drug metabolism [10]: metabolite_detected
dose excreted at 74 h [11]: 30%
Drug metabolism [12]: metabolite_detected
Activity [13]: Non-toxic
Activity [14]: Non-toxic

Compound: CCCCC[C@](C)(O)/C=C/[C@@H]1[C@@H](CCCCC(=O)O)[C@@H](O)C[C@H]1O
Drug metabolism [1]: metabolite_detected

Next, values leading:

Drug metabolism [1]: metabolite_detected
Compound: CCCCC[C@](C)(O)/C=C/[C@@H]1[C@@H](CCC(=O)O)[C@@H](O)C[C@H]1O

Drug metabolism [1]: metabolite_detected
Compound: CCCCC[C@](C)(O)/C=C/[C@@H]1[C@@H](CC/C=C\CCC(=O)O)[C@@H](O)C[C@H]1O
